Measured values: ChEMBL document CHEMBL1152684 (Bioorg Med Chem, 2009)
The source made the active and inactive calls. The rule behind the calls is not given here.

How the values were obtained:
[1] = Inhibition of protein phosphatase 1
[2] = organism: Homo sapiens; assay: Binding affinity to cysteine-269 residue of human protein phosphatase 2A catalytic subunit at 0.6 uM after 2 hrs by MALDI-TOF MS analysis
Summary of the method: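 Purified PP2A (0.5 unit) incubated with or without ligand at 0.6 in 25 mM Tris-HCl, 137 mM NaCl, pH 7.5, 30 °C, 2 h. Samples boiled in SDS loading buffer with DTT and run on 10% gel. PP2Ac band reduced with DTT, alkylated with acrylamide and trypsin-digested. Peptide masses (MALDI-TOF MS) compared with native PP2Ac to find the adduct-bearing fragment.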

[3] = Inhibition of protein phosphatase 2A

In the case of `C[C@@](O)(/C=C/[C@H]1CC=CC(=O)O1)[C@@H](C[C@@H](O)\C=C/C=C\C=C\CO)OP(=O)(O)O` [FOSTRIECIN], the IC50 [1] is reported as 45 µM, the Activity [2] is reported as “Active” and the IC50 [3] is reported as 0.0015 µM.
